Source: ChEMBL document CHEMBL4138207, “Phenolic Substances from Ocimum Species Enhance Glucose-Stimulated Insulin Secretion and Modulate the Expression of Key Insulin Regulatory Genes in Mice Pancreatic Islets” (J Nat Prod, 2017)
Activity calls are given as the source filed them. No cut-off for these calls is given here.

What was measured:
[1] = Induction of 16.7 mM glucose-stimulated insulin secretion in NMRI mouse pancreatic islets at 10^-10 M after 60 mins by radioimmunoassay relative to 16.7 mM glucose control; type: functional, Pancreatic islet
How it was run: (§1)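 Female NMRI mouse islets, cultured overnight, were preincubated 30 min in KRB with 3.3 mM glucose and 0.1% BSA. Single islets were then incubated 60 min at 37 °C in HEPES-KRB (pH 7.4) with 16.7 mM glucose plus compound at 10−10, 10−8 or 10−6 M, diluted from 10−4 M aqueous stock. Medium insulin was measured by RIA and expressed as fold of the 16.7 mM glucose control; 24 replicates.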

Pancreatic islet [2] = assay: Upregulation of GCGR mRNA expression in NMRI mouse pancreatic islets at 10^-8 M after 72 hrs by Taqman-based qRT-PCR analysis; type: functional, cell-based
How it was run: (§2)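 Female NMRI mouse islets were exposed 72 h to compound at 10−8 M in RPMI with 11.1 mM glucose. Islets from 2–3 mice (180–200) were pooled for Trizol RNA extraction. Reverse transcription and 14-cycle preamplification preceded TaqMan real-time PCR. Data were normalized to the geometric mean of 18S and Hprt1 by the (1+efficiency)−ΔCT method and expressed as fold versus untreated control. Samples were run in triplicate, each measured in triplicate.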

Pancreatic islet [3] = assay: Upregulation of IRS1 mRNA expression in NMRI mouse pancreatic islets at 10^-8 M after 72 hrs by Taqman-based qRT-PCR analysis; type: functional, cell-based; how it was run: as §2
Pancreatic islet [4] = assay: Upregulation of INSR mRNA expression in NMRI mouse pancreatic islets at 10^-8 M after 72 hrs by Taqman-based qRT-PCR analysis; type: functional, cell-based; how it was run: as §2
Pancreatic islet [5] = assay: Upregulation of INS1 mRNA expression in NMRI mouse pancreatic islets at 10^-8 M after 72 hrs by Taqman-based qRT-PCR analysis; type: functional, cell-based; how it was run: as §2
Pancreatic islet [6] = assay: Upregulation of INS2 mRNA expression in NMRI mouse pancreatic islets at 10^-8 M after 72 hrs by Taqman-based qRT-PCR analysis; type: functional, cell-based; how it was run: as §2
[7] = Induction of 16.7 mM glucose-stimulated insulin secretion in NMRI mouse pancreatic islets at 10^-6 M after 60 mins by radioimmunoassay relative to 16.7 mM glucose control; type: functional, Pancreatic islet; how it was run: as §1
[8] = Induction of 3.3 mM glucose-stimulated insulin secretion in NMRI mouse pancreatic islets at 10^-8 M pretreated for 72 hrs in presence of 11.1 mM glucose followed by 3.3 mM glucose stimulation after 60 mins by radioimmunoassay; type: cell-based; settings: pancreatic islet, 1 h, 0.01 µM
How it was run: (§3)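 Islets from female NMRI mice were cultured 72 h in RPMI with 11.1 mM glucose and 10% FCS, ± compound at 10−8 M final. They were rinsed and preincubated 30 min in KRB with 3.3 mM glucose and 0.1% BSA. Single islets were then stimulated 60 min at 37 °C with 3.3 or 16.7 mM glucose. Insulin was measured by RIA as fold of the 16.7 mM glucose control; 24 replicates.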

[9] = (§4) Induction of 11.1 mM glucose-stimulated insulin secretion in NMRI mouse pancreatic islets at 10^-6 M after 60 mins by radioimmunoassay relative to control; type: functional, Pancreatic islet
How it was run: (§5)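 Islets from adult female NMRI mice (22–25 g), collagenase-isolated and cultured overnight in RPMI 1640 (11.1 mM glucose, 10% FCS) at 37 °C. After 30 min preincubation in KRB with 3.3 mM glucose and 0.1% BSA, single islets were incubated 60 min at 37 °C in HEPES-KRB (pH 7.4) at 3.3, 6.6, 11.1 or 16.7 mM glucose ± compound at 10−6 M. Insulin in the medium was measured by RIA, reported in ng/mL; n = 16 per treatment.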

Pancreatic islet [10] = assay: Upregulation of PDX1 mRNA expression in NMRI mouse pancreatic islets at 10^-8 M after 72 hrs by Taqman-based qRT-PCR analysis; type: functional, cell-based; how it was run: as §2
Pancreatic islet [11] = assay: Upregulation of […] mRNA expression in NMRI mouse pancreatic islets at 10^-8 M after 72 hrs by Taqman-based qRT-PCR analysis; type: functional, cell-based; how it was run: as §2
Pancreatic islet [12] = assay: Upregulation of GLUT2 mRNA expression in NMRI mouse pancreatic islets at 10^-8 M after 72 hrs by Taqman-based qRT-PCR analysis; type: functional, cell-based; how it was run: as §2
[13] = Induction of 3.3 mM glucose-stimulated insulin secretion in NMRI mouse pancreatic islets at 10^-6 M after 60 mins by radioimmunoassay; type: cell-based; settings: pancreatic islet, 1 h, 1 µM; how it was run: as §5
[14] = Induction of 16.7 mM glucose-stimulated insulin secretion in NMRI mouse pancreatic islets at 10^-8 M pretreated for 72 hrs in presence of 11.1 mM glucose followed by 16.7 mM glucose stimulation after 60 mins by radioimmunoassay relative to 16.7 mM glucose control; type: functional, Pancreatic islet; how it was run: as §3
[15] = Induction of 6.6 mM glucose-stimulated insulin secretion in NMRI mouse pancreatic islets at 10^-6 M after 60 mins by radioimmunoassay; type: cell-based; settings: pancreatic islet, 1 h, 1 µM; how it was run: as §5
Pancreatic islet [16] = assay: Induction of 16.7 mM glucose-stimulated insulin secretion in NMRI mouse pancreatic islets at 10^-6 M after 60 mins by radioimmunoassay; type: functional, cell-based; how it was run: as §5
[17] = Induction of 16.7 mM glucose-stimulated insulin secretion in NMRI mouse pancreatic islets at 10^-8 M after 60 mins by radioimmunoassay relative to 16.7 mM glucose control; type: functional, Pancreatic islet; how it was run: as §1
Pancreatic islet [18] = assay: as §4; type: functional; how it was run: as §5

## O=C(/C=C/c1ccc(O)c(O)c1)O[C@H](Cc1ccc(O)c(O)c1)C(=O)O [ROSMARINIC ACID]
[1]
  fold change (FC): 3.3
Pancreatic islet [2]
  Activity: inactive
Pancreatic islet [3]
  Activity: Active
Pancreatic islet [4]
  Activity: Active
Pancreatic islet [5]
  Activity: Active
Pancreatic islet [6]
  Activity: Active
[7]
  fold change (FC): 4.9
[8]
  Activity: Non-Toxic
[9]
  Activity: 68%
Pancreatic islet [10]
  Activity: Active
Pancreatic islet [11]
  Activity: inactive
Pancreatic islet [12]
  Activity: Active
[13]
  Activity: Non-Toxic
[14]
  fold change (FC): 3.4
[15]
  Activity: Non-Toxic
Pancreatic islet [16]
  Activity: Active
[17]
  fold change (FC): 2.8

## O=C(/C=C/c1ccc(O)c(O)c1)O[C@@H](C(=O)O)[C@@H](OC(=O)/C=C/c1ccc(O)c(O)c1)C(=O)O [CICHORIC ACID]
[1]
  fold change (FC): 1.8
Pancreatic islet [2]
  Activity: inactive
Pancreatic islet [3]
  Activity: Active
Pancreatic islet [4]
  Activity: Active
Pancreatic islet [5]
  Activity: Active
Pancreatic islet [6]
  Activity: Active
[7]
  fold change (FC): 4.1
[8]
  Activity: Non-Toxic
Pancreatic islet [10]
  Activity: Active
Pancreatic islet [11]
  Activity: inactive
Pancreatic islet [12]
  Activity: inactive
[13]
  Activity: Non-Toxic
[14]
  fold change (FC): 3.5
[15]
  Activity: Non-Toxic
Pancreatic islet [16]
  Activity: Active
[17]
  fold change (FC): 1.9

## O=C(O)/C=C/c1ccc(O)c(O)c1 [CAFFEIC ACID]
Pancreatic islet [2]
  Activity: inactive
Pancreatic islet [3]
  Activity: inactive
Pancreatic islet [4]
  Activity: inactive
Pancreatic islet [5]
  Activity: inactive
Pancreatic islet [6]
  Activity: inactive
[7]
  fold change (FC): 2
[8]
  Activity: Non-Toxic
Pancreatic islet [18]
  Activity: inactive
Pancreatic islet [10]
  Activity: Active
Pancreatic islet [11]
  Activity: Active
Pancreatic islet [12]
  Activity: Active
[13]
  Activity: Non-Toxic
[14]
  fold change (FC): 1.5
[15]
  Activity: Non-Toxic
Pancreatic islet [16]
  Activity: Active
[17]
  fold change (FC): 1.7

## O=c1cc(-c2ccc(O)cc2)oc2c([C@@H]3O[C@H](CO)[C@@H](O)[C@H](O)[C@H]3O)c(O)c([C@@H]3O[C@H](CO)[C@@H](O)[C@H](O)[C@H]3O)c(O)c12
[1]
  fold change (FC): 2.5
Pancreatic islet [2]
  Activity: inactive
Pancreatic islet [3]
  Activity: inactive
Pancreatic islet [4]
  Activity: Active
Pancreatic islet [5]
  Activity: inactive
Pancreatic islet [6]
  Activity: inactive
[7]
  fold change (FC): 2.3
[8]
  Activity: Non-Toxic
Pancreatic islet [10]
  Activity: inactive
Pancreatic islet [11]
  Activity: inactive
Pancreatic islet [12]
  Activity: inactive
[13]
  Activity: Non-Toxic
[14]
  fold change (FC): 2.2
[15]
  Activity: Non-Toxic
Pancreatic islet [16]
  Activity: Active
[17]
  fold change (FC): 2.3

## O=C(/C=C/c1ccc(O)c(O)c1)O[C@@H](C(=O)O)[C@@H](O)C(=O)O [CAFTARIC ACID]
[1]
  fold change (FC): 2.8
Pancreatic islet [2]
  Activity: inactive
Pancreatic islet [3]
  Activity: inactive
Pancreatic islet [4]
  Activity: Active
Pancreatic islet [5]
  Activity: Active
Pancreatic islet [6]
  Activity: Active
[7]
  fold change (FC): 5.5
[8]
  Activity: Non-Toxic
Pancreatic islet [10]
  Activity: inactive
Pancreatic islet [11]
  Activity: inactive
Pancreatic islet [12]
  Activity: inactive
[13]
  Activity: Non-Toxic
[14]
  fold change (FC): 3.2
[15]
  Activity: Non-Toxic
Pancreatic islet [16]
  Activity: Active
[17]
  fold change (FC): 5.1
